B1: tRNA (parent)
chain: GUUCCGUUGGCGUAAUGGUAACGCGUCUCCCUCCUAAGGAGAAGACUGCGGGUUCGAGUCCCGUACGGAACG

Variants of: B1
Test: yeast fitness, log relative to wild type (ln ratio); higher = fitter; tRNA-Arg(CCU), competitive growth, 37 C, 1 M NaCl
Summary of the method: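 Fitness is the natural log of each genotype's generations divided by the wild type's. Generations were derived as OD-scaled log2 output/input frequency from 125 bp paired-end Illumina counts, weighting replicates by inverse variance. Pools of the tRNA-Arg(CCU) variant library, on a HIS3 centromeric plasmid in BY4742 lacking the chromosomal gene, grew ~6.5 generations (~26.5 h) in SC-HIS 1M NaCl at 37 °C after 4 generations in SC-HIS at 30 °C.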

Variant | yeast fitness (ln)
G1A G6U A70U | -0.156
G1A G6U C27U A43C C46U C66A A70U C71U | -0.325
G1A G6U C27U C46U C66U A69G A70U C71U | -0.4
G1A G6U C27U A43C C66A A69G A70G C71U | -0.417
G1A G6U A43C C66U A70U | -0.212
G1A G6U A43C C66U A70G | -0.339
G1A G6U C27U A43C C46U A69G A70U C71U | -0.475
G1A G6U A43C C46U C66U A69G C71U | -0.43
G1A G6U C27U A43C C46U A70U C71U | -0.318
G1A G6U C27U C66A A70G | -0.228
G1A G6U C27U C66A A70U | -0.407
G1A G6U C27U A43C C46U C66A A69G A70G C71U | -0.359
G1A G6U A43C C46U C66A A69G A70U | -0.474
G1A G6U A43C C46U C66A A69G A70G | -0.258
G1A G6U C27U C46U C66A A70U C71U | -0.415
G1A G6U C27U A43C C46U C66U A70U C71U | -0.471
G1A G6U C27U A69G C71U | -0.371
G1A G6U C27U A43C A69G C71U | -0.557
G1A G6U C27U A43C C66U | -0.362
G1A G6U A43C C66A C71U | -0.0965
G1A G6U C27U A43C C46U C66A A70G | -0.319

Variant | yeast fitness (ln)
G1A G6U C27U A43C C46U C66A A70U | -0.359
G1A G6U C27U C46U A69G A70G C71U | -0.335
G1A G6U C27U C46U C66U A69G C71U | -0.595
G1A G6U C27U A43C C66U A70U C71U | -0.391
G1A G6U A43C C66U A69G C71U | -0.587
G1A G6U C27U C66A A70U C71U | -0.369
G1A G6U C27U A43C C46U C66A A69G A70U C71U | -0.426
G1A G6U A70G C71U | -0.148
G1A G6U A43C C46U C66U C71U | -0.275
G1A G6U A43C C66U A69G A70U C71U | -0.433
G1A G6U A43C C66A A70U C71U | -0.386
G1A G6U C27U A43C C66A C71U | -0.498
G1A G6U A43C C66U A70G C71U | -0.424
G1A G6U A43C C66A A70G C71U | -0.517
G1A G6U C27U A43C C46U | -0.258
G1A G6U A43C C46U C66A C71U | -0.0191
G1A G6U C27U A43C C66U C71U | -0.403
G1A G6U A43C C46U C66A A70U | -0.242
G1A G6U A43C C46U C66A A70G | -0.17
G1A G6U C27U A70G C71U | -0.352
G1A G6U C27U | -0.16

Variant | yeast fitness (ln)
G1A G6U C27U A43C C46U C66U | -0.475
G1A G6U C27U A43C C46U C66A | -0.168
G1A G6U C27U A43C C46U C66U A69G A70G C71U | -0.501
G1A G6U C27U C46U C66A A69G A70U C71U | -0.37
G1A G6U C27U C46U C66U C71U | -0.297
G1A G6U C27U A43C A70U C71U | -0.341
G1A G6U C27U A43C | -0.258
G1A G6U C27U A43C C46U C71U | -0.212
G1A G6U C27U A43C C46U C66A A69G C71U | -0.671
G1A G6U A43C C46U C66U | -0.286
G1A G6U C27U C66A | -0.254
G1A G6U C27U C66U | -0.29
G1A G6U C27U C46U C66U A70G C71U | -0.302
G1A G6U C27U A43C A69G A70G C71U | -0.34
G1A G6U C27U A69G A70G C71U | -0.376
G1A G6U A43C C46U C66U A69G A70U C71U | -0.429
G1A G6U A43C C46U C66U A70U C71U | -0.432
G1A G6U A43C C71U | -0.101
G1A G6U A43C C66U | -0.232
G1A G6U A43C C66A | -0.19
G1A G6U C27U C46U C66U A70G | -0.234

Variant | yeast fitness (ln)
G1A G6U C27U C46U C66U A70U | -0.29
G1A G6U A70U C71U | -0.213
G1A G6U C27U A43C A70G C71U | -0.426
G1A G6U A69G C71U | -0.186
G1A G6U C27U A43C C66U A69G A70G C71U | -0.497
G1A G6U C27U C46U C66A C71U | -0.0536
G1A G6U A43C C46U C66A A69G C71U | -0.198
G1A G6U C27U A43C C46U C66U A70U | -0.368
G1A G6U C27U A43C C46U C66U A70G | -0.387
G1A G6U A69G A70U C71U | -0.407
G1A G6U A43C C46U C66U A70G | -0.261
G1A G6U A43C C46U C66U A70U | -0.259
G1A G6U A43C C66U A70U C71U | -0.38
G1A G6U C27U A43C C66A A69G A70U C71U | -0.281
G1A G6U A43C C46U C71U | -0.174
G1A G6U C27U C66A A69G C71U | -0.388
G1A G6U C27U A43C C46U C66A A70G C71U | -0.377
G1A G6U A43C C66U A69G A70G C71U | -0.371
G1A G6U A43C C46U C66A A69G A70U C71U | -0.301
G1A G6U A43C C66U A69G A70U | -0.452
G1A G6U A43C C66U A69G A70G | -0.469

Reference: the RNAGym collection of RNA variant scans (doi:10.1038/s41586-018-0170-7)
